Test results from ChEMBL document CHEMBL2146413, “Mammalian multidrug resistance lipopentasaccharide inhibitors from Ipomoea alba seeds” (J Nat Prod, 2012).
Converted amounts (≈) assume the structure as drawn.

How the values were obtained:
[1] = tested on: MCF7; test: Cytotoxicity against drug-sensitive human MCF7 cells after 72 hrs by SRB assay; type: functional, cell-based; conditions: MCF7, 72 h
Method in brief: (§1)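 Log-phase cells in RPMI 1640 + 10% FBS, 37 °C, 5% CO2, exposed in triplicate to 0.2−25 μg/mL test sample for 72 h. Growth read by sulforhodamine B. IC50 = concentration giving 50% inhibition of control growth, taken from a semilog plot of concentration against % growth inhibition. Vinblastine served as positive control. Resistant line MCF-7/Vin was kept with or without 0.192 μg/mL vinblastine.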

[2] = tested on: MCF7; test: Cytotoxicity against vinblastine-reasistant human MCF7 cells after 72 hrs by SRB assay; type: functional, cell-based; conditions: MCF7, 72 h; method in brief: as §1
[3] = tested on: MDR; test: Inhibition of MDR in vinblastine-resistant human MCF7 cells assessed as decrease in vinblastine IC50 at 5 ug/mL after 72 hrs by SRB assay; type: cell-based
Method in brief: (§2)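 Vinblastine (0.00064−10 μg/mL) was given with or without glycolipid at 25 or 5 μg/mL for 72 h at 37 °C, 5% CO2, then read by SRB assay. Vinblastine IC50 came from a semilog plot. Reversal fold = IC50 of vinblastine alone / IC50 with glycolipid. Reserpine 5 μg/mL served as positive control. Values are mean ± SD of three independent experiments.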

[4] = tested on: MDR; test: Inhibition of MDR in vinblastine-sensitive human MCF7 cells assessed as decrease in vinblastine IC50 at 5 ug/mL after 72 hrs by SRB assay; type: cell-based; method in brief: as §2
[5] = tested on: MDR; test: Inhibition of MDR in drug-sensitive human MCF7 cells assessed as decrease in vinblastine IC50 at 5 ug/mL after 72 hrs by SRB assay; type: cell-based; method in brief: as §2
[6] = tested on: MCF7; test: Cytotoxicity against vinblastine-sensitive human MCF7 cells after 72 hrs by SRB assay; type: functional, cell-based; conditions: MCF7, 72 h; method in brief: as §1
[7] = tested on: MDR; test: Inhibition of MDR in vinblastine-resistant human MCF7 cells assessed as decrease in vinblastine IC50 at 25 ug/mL after 72 hrs by SRB assay; type: cell-based; method in brief: as §2
[8] = tested on: MDR; test: Inhibition of MDR in vinblastine-sensitive human MCF7 cells assessed as decrease in vinblastine IC50 at 25 ug/mL after 72 hrs by SRB assay; type: cell-based; method in brief: as §2
[9] = tested on: MDR; test: Inhibition of MDR in drug-sensitive human MCF7 cells assessed as decrease in vinblastine IC50 at 25 ug/mL after 72 hrs by SRB assay; type: cell-based; method in brief: as §2

CC[C@]1(O)C[C@@H]2CN(CCc3c([nH]c4ccccc34)[C@@](C(=O)OC)(c3cc4c(cc3OC)N(C)[C@H]3[C@@](O)(C(=O)OC)[C@H](OC(C)=O)[C@]5(CC)C=CCN6CC[C@]43[C@@H]65)C2)C1 [VINBLASTINE] showed an IC50 [1] of 0.047 µg/mL (≈ 0.058 µM) and an IC50 [2] of 1.37 µg/mL (≈ 1.69 µM).
Work on COC(=O)[C@H]1[C@H]2C[C@@H]3c4[nH]c5cc(OC)ccc5c4CCN3C[C@H]2C[C@@H](OC(=O)c2cc(OC)c(OC)c(OC)c2)[C@@H]1OC yielded a fold change (FC) [3] of 4.4, a fold change (FC) [4] of 29.2 and a fold change (FC) [5] of 15.7.
In the case of C/C=C(\C)C(=O)O[C@H]1[C@@H]2O[C@H]3[C@H](O[C@@H](CCC)CCCCCCCCCC(=O)O[C@@H]4[C@@H](O)[C@H](C)O[C@@H](O[C@@H]5[C@@H](O[C@@H]6O[C@@H](C)[C@H](O)[C@@H](O)[C@H]6O)[C@H](O[C@H]([C@H]1O)[C@H](C)O2)O[C@H](C)[C@H]5OC(=O)/C(C)=C/C)[C@@H]4O)O[C@H](C)[C@@H](O)[C@@H]3O [ALBINOSIDE II], the IC50 [6] is reported as over 20 µg/mL, the IC50 [1] is reported as over 20 µg/mL and the IC50 [2] is reported as over 20 µg/mL. It also gave a fold change (FC) [7] of 2.6, a fold change (FC) [8] of 1.3 and a fold change (FC) [9] of 1.9.
Work on CCC[C@H]1CCCCCCCCCC(=O)O[C@H]2[C@H](O[C@H]3[C@H](OC[C@H]4O[C@@H](O[C@H]5[C@H](O1)O[C@H](C)[C@@H](O)[C@@H]5O)[C@H](O[C@@H]1O[C@@H](C)[C@H](OC(C)=O)[C@@H](O)[C@H]1O)[C@@H](O)[C@@H]4O)O[C@H](C)[C@@H](O)[C@@H]3O)O[C@@H](C)[C@H](OC(=O)[C@H](C)[C@@H](C)O)[C@H]2O [ALBINOSIDE I] yielded an IC50 [6] of over 20 µg/mL, an IC50 [1] of over 20 µg/mL and an IC50 [2] of over 20 µg/mL. The fold change (FC) [7] was 3.1, the fold change (FC) [8] was 4.2 and the fold change (FC) [9] was 2.1.
Work on C/C=C(\C)C(=O)O[C@H]1[C@H](O[C@H]2[C@@H]3O[C@H]4[C@H](O[C@@H](CCCCC)CCCCCCCCCC(=O)O[C@H]2[C@H](O)[C@@H](CO[C@@H]2O[C@H](C)[C@@H](O)[C@H](OC(=O)/C(C)=C/C)[C@H]2O[C@@H]2O[C@@H](C)[C@H](O)[C@@H](O)[C@H]2O)O3)O[C@H](C)[C@@H](O)[C@@H]4O)O[C@@H](C)[C@H](O)[C@H]1O [ALBINOSIDE III] yielded an IC50 [6] of over 20 µg/mL, an IC50 [1] of over 20 µg/mL and an IC50 [2] of over 20 µg/mL. For the same compound, the fold change (FC) [7] was over 2140, the fold change (FC) [8] was over 1690 and the fold change (FC) [9] was over 73.4.
